# ChEMBL document CHEMBL1138064, “Discovery of N-[(3R)-1-azabicyclo[2.2.2]oct-3-yl]furo[2,3-c]pyridine-5-carboxamide, an agonist of the alpha7 nicotinic acetylcholine receptor, for the potential treatment of cognitive deficits in schizophrenia: synthesis and structure--activity relationship” (J Med Chem, 2006)
# Columns and labels:
# [1] = Oral bioavailability in rat at 5 mg/kg; format: ADME, organism-based; conditions: in vivo
# [2] = molecular target: Neuronal acetylcholine receptor subunit alpha-7 (Rattus norvegicus) (UniProt Q05941); test: Activity at alpha-7 nAChR in Sprague-Dawley rat hippocampal neurons assessed as induction of MLA-inhibited desensitizing inward current at 30 uM relative to (-)-nicotine; format: functional, tissue-based; set-up: scale not given: the % may be the effect or the level left; conditions: Hippocampus
# Outline: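 Rat hippocampal neurons were recorded by whole-cell patch clamp with rapid agonist application. Desensitizing inward currents were measured, and α7 mediation was tested with MLA (10 nM), n = 3.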
# Rattus norvegicus [3] = test: Reversal of amphetamine-induced gating deficit in Sprague-Dawley at 10 mg/kg, iv; format: functional
# Outline: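 Anesthetised rats; d-amphetamine 1 mg/kg iv given to disrupt auditory gating recorded in the hippocampal CA3 region (conditioning vs test responses, analogous to human P50). Agonist given iv afterwards; read-out is % gating versus amphetamine-alone. The 10 mg/kg dose was run as a separate experiment. Brain drug levels were measured after the iv doses.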
# [4] = molecular target: Beta-2 adrenergic receptor (Homo sapiens) (UniProt P07550); test: Inhibition of adrenergic beta-2 receptor at 1 uM
# [5] = molecular target: Sodium-dependent noradrenaline transporter (Homo sapiens) (UniProt P23975); test: Inhibition of human NE transporter at 1 uM
# [6] = molecular target: Type-1 angiotensin II receptor (Homo sapiens) (UniProt P30556); test: Inhibition of AT1 receptor at 1 uM
# [7] = molecular target: Atrial natriuretic peptide receptor (Homo sapiens) (UniProt P20594+P16066+P17342); test: Inhibition of ANP receptor at 1 uM; format: protein assay
# [8] = molecular target: Calcitonin gene-related peptide type 1 receptor (Homo sapiens) (UniProt Q16602); test: Inhibition of CGRP receptor at 1 uM
# [9] = molecular target: D(3) dopamine receptor (Homo sapiens) (UniProt P35462); test: Inhibition of D3 receptor at 1 uM
# [10] = molecular target: D(4) dopamine receptor (Homo sapiens) (UniProt P21917); test: Inhibition of D4.4 receptor at 1 uM
# [11] = molecular target: Serotonin 3 (5-HT3) receptor (Homo sapiens) (UniProt P46098+A5X5Y0+O95264+Q70Z44+Q8WXA8); test: Inhibition of 5HT3 receptor at 1 uM; format: protein-complex assay
# Homo sapiens [12] = species on record: Homo sapiens; test: Inhibition of potassium channel V type at 1 uM
# Homo sapiens [13] = species on record: Homo sapiens; test: Inhibition of site 2 of sodium channel at 1 uM
# [14] = molecular target: Prostaglandin G/H synthase 2 (Homo sapiens) (UniProt P35354); test: Inhibition of COX2 at 1 uM
# [15] = molecular target: Nitric oxide synthase, inducible (Homo sapiens) (UniProt P35228); test: Inhibition of Nitric oxide synthase, inducible at 1 uM
# [16] = molecular target: Phosphodiesterase 1 (Homo sapiens) (UniProt P54750+Q01064+Q14123); test: Inhibition of PDE1 at 1 uM; format: protein assay
# [17] = molecular target: Phosphodiesterase 3 (Homo sapiens) (UniProt Q14432+Q13370); test: Inhibition of PDE3 at 1 uM; format: protein assay
# [18] = molecular target: Phosphodiesterase 4 (Homo sapiens) (UniProt P27815+Q08499+Q07343+Q08493); test: Inhibition of PDE4 at 1 uM; format: protein assay
# [19] = molecular target: Endothelin-converting enzyme 1 (Homo sapiens) (UniProt P42892); test: Inhibition of ECE at 1 uM
# [20] = molecular target: Cathepsin B (Homo sapiens) (UniProt P07858); test: Inhibition of cathepsin B at 1 uM
# [21] = molecular target: Human immunodeficiency virus type 1 protease (Human immunodeficiency virus 1) (UniProt Q72874); test: Inhibition of HIV1 protease at 1 uM
# Homo sapiens [22] = species on record: Homo sapiens; test: Inhibition of stimulated adenylate cyclase at 1 uM
# [23] = molecular target: Soluble guanylate cyclase (Homo sapiens) (UniProt Q02153+O75343+P33402+Q02108); test: Inhibition of stimulated guanylate cyclase at 1 uM; format: protein-complex assay
# [24] = molecular target: Protein kinase C (PKC) (Homo sapiens) (UniProt O94806+P41743+P17252+P05129+Q05655+P05771+Q05513+Q02156+P24723+Q15139+Q04759); test: Inhibition of PKC at 1 uM; format: protein assay
# [25] = molecular target: Epidermal growth factor receptor (Homo sapiens) (UniProt P00533); test: Inhibition of EGFR at 1 uM
# MAO-B = MAO-B (Homo sapiens, UniProt P27338); test: Inhibition of MAO-B at 1 uM
# [26] = molecular target: Sodium/potassium-transporting ATPase (Homo sapiens) (UniProt P05023+P14415+P05026+P50993+P54709+P13637+Q13733+P54710); test: Inhibition of Sodium/potassium-transporting ATPase at 1 uM; format: protein-complex assay
# [27] = Activity at alpha7-5HT3 chimera expressed in SHEP1 cells by FLIPR assay; format: functional, cell-based; conditions: Homo sapiens, SH-EP1
# Outline: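 Cell-based FLIPR functional assay in SH-EP1 cells expressing the α7-5HT3 chimera. Values are the average of at least five experiments for most compounds.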
# [28] = molecular target: Neuronal acetylcholine receptor; alpha3/beta4 (Homo sapiens, UniProt P30926+P32297); test: Inhibition of alpha-3-beta-4 nAChR expressed in SHSY5Y cells by FLIPR assay; format: functional, cell-based, SH-SY5Y
# Outline: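 FLIPR cell-based functional assay in SH-SY5Y cells, which carry α3β4-containing ganglion-type nAChRs; tested for agonist and antagonist activity; IC50 in µM.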
# Cytochrome P450 2D6 = Cytochrome P450 2D6 (Homo sapiens, UniProt P10635); test: Inhibition of CYP2D6; format: ADME
# [29] = Half life in human liver microsome; format: ADME; conditions: liver microsomes
# Rattus norvegicus [30] = test: Drug level in Sprague-Dawley rat brain at 10 mg/kg, iv; format: ADME, organism-based; set-up: dose 10 mg/kg, route intravenous; conditions: in vivo, read-out: Drug uptake
# Outline: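 Anesthetized rats received d-amphetamine (1 mg/kg, iv) and then the agonist iv in the auditory gating model. Brain concentrations were measured after the iv agonist dose.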
# [31] = molecular target: Adenosine receptor A1 (Homo sapiens) (UniProt P30542); test: Inhibition of adenosine A1 receptor at 1 uM
# [32] = molecular target: Endothelin-1 receptor (Homo sapiens) (UniProt P25101); test: Inhibition of human ETA receptor at 1 uM
# [33] = molecular target: Endothelin receptor type B (Homo sapiens) (UniProt P24530); test: Inhibition of human ETB receptor at 1 uM
# [34] = molecular target: Platelet-derived growth factor receptor (Homo sapiens) (UniProt P09619+P16234); test: Inhibition of PDGF receptor at 1 uM; format: protein-complex assay
# Homo sapiens [35] = species on record: Homo sapiens; test: Inhibition of ML1 receptor at 1 uM
# [36] = molecular target: Muscarinic acetylcholine receptor M2 (Homo sapiens) (UniProt P08172); test: Inhibition of M2 receptor at 1 uM
# [37] = molecular target: Substance-P receptor (Homo sapiens) (UniProt P25103); test: Inhibition of NK1 receptor at 1 uM
# [38] = molecular target: Delta-type opioid receptor (Homo sapiens) (UniProt P41143); test: Inhibition of human delta opioid receptor at 1 uM
# [39] = molecular target: Kappa-type opioid receptor (Homo sapiens) (UniProt P41145); test: Inhibition of human kappa opioid receptor at 1 uM
# [40] = molecular target: 5-hydroxytryptamine receptor 1B (Homo sapiens) (UniProt P28222); test: Inhibition of 5HT1B receptor at 1 uM
# Sequence of 5-hydroxytryptamine receptor 1B (Homo sapiens) (P28222 whole entry): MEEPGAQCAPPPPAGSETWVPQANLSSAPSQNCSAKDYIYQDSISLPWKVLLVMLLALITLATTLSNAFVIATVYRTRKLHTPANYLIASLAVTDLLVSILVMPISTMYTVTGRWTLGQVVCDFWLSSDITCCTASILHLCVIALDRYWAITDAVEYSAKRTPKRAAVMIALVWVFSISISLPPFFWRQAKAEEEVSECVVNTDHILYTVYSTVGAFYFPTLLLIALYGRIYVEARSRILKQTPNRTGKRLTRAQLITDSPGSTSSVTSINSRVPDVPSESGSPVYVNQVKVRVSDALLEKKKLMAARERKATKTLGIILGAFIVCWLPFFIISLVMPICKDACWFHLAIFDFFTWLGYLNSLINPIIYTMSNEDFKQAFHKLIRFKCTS
# Sequence of Epidermal growth factor receptor (Homo sapiens) (P00533 whole entry): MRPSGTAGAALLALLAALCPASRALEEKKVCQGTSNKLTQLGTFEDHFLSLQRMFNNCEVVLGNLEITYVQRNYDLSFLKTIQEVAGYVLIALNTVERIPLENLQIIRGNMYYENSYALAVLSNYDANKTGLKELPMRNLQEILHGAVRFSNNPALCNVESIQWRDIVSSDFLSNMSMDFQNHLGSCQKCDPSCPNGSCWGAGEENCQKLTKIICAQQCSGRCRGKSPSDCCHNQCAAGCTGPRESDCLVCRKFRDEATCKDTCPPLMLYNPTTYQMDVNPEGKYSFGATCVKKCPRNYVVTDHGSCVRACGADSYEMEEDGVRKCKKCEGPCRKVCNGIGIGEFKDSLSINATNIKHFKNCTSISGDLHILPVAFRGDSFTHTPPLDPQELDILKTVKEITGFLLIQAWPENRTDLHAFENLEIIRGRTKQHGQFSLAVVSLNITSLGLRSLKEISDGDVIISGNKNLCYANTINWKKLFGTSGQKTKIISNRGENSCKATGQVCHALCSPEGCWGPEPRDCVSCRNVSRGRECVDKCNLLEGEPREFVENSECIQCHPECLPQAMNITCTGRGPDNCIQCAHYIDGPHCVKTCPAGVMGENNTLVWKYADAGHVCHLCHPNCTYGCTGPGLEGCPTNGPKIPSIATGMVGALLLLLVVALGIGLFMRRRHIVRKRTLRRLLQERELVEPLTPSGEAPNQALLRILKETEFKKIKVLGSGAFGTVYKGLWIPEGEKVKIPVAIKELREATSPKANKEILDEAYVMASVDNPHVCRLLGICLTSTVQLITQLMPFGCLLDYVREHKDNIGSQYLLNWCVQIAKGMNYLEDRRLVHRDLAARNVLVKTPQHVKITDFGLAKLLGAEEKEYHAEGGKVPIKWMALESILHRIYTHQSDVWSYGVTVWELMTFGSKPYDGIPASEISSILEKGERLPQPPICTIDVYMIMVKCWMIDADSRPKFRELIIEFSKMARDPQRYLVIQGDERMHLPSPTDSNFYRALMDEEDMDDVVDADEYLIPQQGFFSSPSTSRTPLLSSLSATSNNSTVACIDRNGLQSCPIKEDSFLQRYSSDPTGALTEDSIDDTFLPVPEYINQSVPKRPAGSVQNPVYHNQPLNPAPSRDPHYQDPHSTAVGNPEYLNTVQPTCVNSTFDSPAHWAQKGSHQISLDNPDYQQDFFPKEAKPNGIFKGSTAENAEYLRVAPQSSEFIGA
# Sequence of Calcitonin gene-related peptide type 1 receptor (Homo sapiens) (Q16602 whole entry): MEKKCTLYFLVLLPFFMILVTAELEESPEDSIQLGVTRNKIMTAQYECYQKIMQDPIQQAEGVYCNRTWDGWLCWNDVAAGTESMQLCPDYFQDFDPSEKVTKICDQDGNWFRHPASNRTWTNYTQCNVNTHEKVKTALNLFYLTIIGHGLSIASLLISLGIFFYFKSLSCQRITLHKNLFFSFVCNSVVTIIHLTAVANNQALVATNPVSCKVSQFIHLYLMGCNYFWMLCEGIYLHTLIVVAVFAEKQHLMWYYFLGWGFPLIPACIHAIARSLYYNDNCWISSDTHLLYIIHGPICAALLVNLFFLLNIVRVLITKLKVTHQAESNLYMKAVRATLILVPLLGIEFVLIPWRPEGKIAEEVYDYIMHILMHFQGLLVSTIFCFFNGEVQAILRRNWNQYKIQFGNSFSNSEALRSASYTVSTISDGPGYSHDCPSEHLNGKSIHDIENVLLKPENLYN
# Sequence of Sodium-dependent noradrenaline transporter (Homo sapiens) (P23975 whole entry): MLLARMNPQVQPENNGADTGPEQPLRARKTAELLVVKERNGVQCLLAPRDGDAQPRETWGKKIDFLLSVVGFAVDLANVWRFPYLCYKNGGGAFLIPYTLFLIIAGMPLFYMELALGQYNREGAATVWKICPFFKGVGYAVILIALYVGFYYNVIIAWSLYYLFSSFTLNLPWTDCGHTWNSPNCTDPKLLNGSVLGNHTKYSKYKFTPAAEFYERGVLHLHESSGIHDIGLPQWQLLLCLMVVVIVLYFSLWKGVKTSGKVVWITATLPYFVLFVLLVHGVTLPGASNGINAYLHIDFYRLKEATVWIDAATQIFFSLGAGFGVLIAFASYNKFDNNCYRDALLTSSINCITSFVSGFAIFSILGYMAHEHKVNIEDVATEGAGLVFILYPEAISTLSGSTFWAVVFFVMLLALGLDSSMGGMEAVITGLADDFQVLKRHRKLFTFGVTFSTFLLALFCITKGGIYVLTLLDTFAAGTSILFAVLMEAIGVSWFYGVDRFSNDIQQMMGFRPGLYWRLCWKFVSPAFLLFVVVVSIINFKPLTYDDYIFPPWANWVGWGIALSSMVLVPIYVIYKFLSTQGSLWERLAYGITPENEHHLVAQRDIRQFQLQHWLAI
# Sequence of Type-1 angiotensin II receptor (Homo sapiens) (P30556 whole entry): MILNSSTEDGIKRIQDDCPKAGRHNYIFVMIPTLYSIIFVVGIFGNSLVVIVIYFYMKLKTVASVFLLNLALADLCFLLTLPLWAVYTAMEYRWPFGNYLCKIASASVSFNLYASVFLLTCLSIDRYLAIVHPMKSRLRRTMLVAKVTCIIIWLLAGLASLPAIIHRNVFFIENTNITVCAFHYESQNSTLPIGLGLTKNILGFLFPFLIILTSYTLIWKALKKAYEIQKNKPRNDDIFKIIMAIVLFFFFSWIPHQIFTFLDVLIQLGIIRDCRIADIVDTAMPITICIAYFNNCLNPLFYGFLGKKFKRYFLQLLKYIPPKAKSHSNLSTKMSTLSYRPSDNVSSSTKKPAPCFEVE
# Sequence of Muscarinic acetylcholine receptor M2 (Homo sapiens) (P08172 whole entry): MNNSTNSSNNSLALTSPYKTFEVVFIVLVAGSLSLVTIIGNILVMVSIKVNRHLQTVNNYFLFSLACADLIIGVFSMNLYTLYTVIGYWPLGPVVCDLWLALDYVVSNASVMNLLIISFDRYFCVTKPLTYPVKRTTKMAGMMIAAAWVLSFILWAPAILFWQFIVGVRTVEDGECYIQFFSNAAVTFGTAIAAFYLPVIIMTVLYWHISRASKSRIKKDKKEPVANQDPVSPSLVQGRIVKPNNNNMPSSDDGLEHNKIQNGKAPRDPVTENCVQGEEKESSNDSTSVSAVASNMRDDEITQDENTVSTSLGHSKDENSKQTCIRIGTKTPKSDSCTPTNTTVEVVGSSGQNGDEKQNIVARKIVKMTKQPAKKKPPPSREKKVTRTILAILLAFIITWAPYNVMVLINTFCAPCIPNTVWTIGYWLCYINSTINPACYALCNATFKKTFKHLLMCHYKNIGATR
# Sequence of Substance-P receptor (Homo sapiens) (P25103 whole entry): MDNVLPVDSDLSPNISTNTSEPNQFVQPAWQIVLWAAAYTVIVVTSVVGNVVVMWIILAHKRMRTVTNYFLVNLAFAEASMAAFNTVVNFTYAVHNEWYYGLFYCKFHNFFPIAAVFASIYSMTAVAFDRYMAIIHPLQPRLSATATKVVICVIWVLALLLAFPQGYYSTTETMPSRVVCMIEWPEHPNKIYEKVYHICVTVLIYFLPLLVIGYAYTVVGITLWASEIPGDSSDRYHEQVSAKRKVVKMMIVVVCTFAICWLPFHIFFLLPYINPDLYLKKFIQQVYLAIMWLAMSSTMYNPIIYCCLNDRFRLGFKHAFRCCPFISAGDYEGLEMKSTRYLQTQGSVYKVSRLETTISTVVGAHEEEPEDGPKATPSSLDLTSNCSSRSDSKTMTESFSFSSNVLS
# Sequence of Cytochrome P450 2D6 (P10635 whole entry): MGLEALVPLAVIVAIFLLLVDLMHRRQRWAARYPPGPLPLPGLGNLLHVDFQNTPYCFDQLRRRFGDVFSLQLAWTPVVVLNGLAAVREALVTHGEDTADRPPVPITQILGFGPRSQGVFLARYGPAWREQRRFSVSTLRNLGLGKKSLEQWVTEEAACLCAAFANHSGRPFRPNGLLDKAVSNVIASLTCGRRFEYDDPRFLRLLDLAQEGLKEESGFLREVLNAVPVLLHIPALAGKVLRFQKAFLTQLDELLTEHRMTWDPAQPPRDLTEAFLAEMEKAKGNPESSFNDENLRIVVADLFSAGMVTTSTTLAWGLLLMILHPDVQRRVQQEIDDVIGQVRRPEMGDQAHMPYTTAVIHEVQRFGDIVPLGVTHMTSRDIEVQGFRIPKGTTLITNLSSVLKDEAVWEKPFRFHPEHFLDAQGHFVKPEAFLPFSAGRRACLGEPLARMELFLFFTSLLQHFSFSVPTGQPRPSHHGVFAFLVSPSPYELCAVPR
# Sequence of Delta-type opioid receptor (Homo sapiens) (P41143 whole entry): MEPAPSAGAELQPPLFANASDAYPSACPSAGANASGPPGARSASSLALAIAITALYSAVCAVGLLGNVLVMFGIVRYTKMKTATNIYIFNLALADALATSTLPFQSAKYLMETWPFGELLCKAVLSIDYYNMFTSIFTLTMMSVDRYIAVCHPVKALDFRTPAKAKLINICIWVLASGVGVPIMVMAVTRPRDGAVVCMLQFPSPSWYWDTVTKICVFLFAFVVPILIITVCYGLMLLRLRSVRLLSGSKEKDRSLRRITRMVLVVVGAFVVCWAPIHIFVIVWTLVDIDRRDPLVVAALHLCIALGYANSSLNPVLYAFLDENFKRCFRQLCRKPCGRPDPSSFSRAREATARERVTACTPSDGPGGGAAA
smiles,measurement,setting,value
O=C(N[C@H]1CN2CCC1CC2)c1cc2ccoc2cn1 [PHA-543613],bioavailability,[1],65%
same,Activity,[2],220%
same,Activity,Rattus norvegicus [3],51%
same,inhibition,[4],< 10%
same,inhibition,[5],< 10%
same,inhibition,[6],16%
same,inhibition,[7],< 10%
same,inhibition,[8],< 10%
same,inhibition,[9],10%
same,inhibition,[10],10%
same,inhibition,[11],67%
same,inhibition,Homo sapiens [12],< 10%
same,inhibition,Homo sapiens [13],13%
same,inhibition,[14],14%
same,inhibition,[15],< 10%
same,inhibition,[16],< 10%
same,inhibition,[17],< 10%
same,inhibition,[18],< 10%
same,inhibition,[19],< 10%
same,inhibition,[20],< 10%
same,inhibition,[21],< 10%
same,inhibition,Homo sapiens [22],< 10%
same,inhibition,[23],< 10%
same,inhibition,[24],18%
same,inhibition,[25],< 10%
same,inhibition at 1 µM,MAO-B,< 10%
same,inhibition,[26],< 10%
same,EC50,[27],0.065 µM
same,IC50,[28],> 100 µM
same,IC50,Cytochrome P450 2D6,> 10 µM
same,half-life,[29],> 2 h
same,concentration,Rattus norvegicus [30],14.9 µM
same,inhibition,[31],< 10%
same,inhibition,[32],< 10%
same,inhibition,[33],< 10%
same,inhibition,[34],< 10%
same,inhibition,Homo sapiens [35],11%
same,inhibition,[36],23%
same,inhibition,[37],26%
same,inhibition,[38],14%
same,inhibition,[39],< 10%
same,inhibition,[40],< 10%
